# Measured values published in ChEMBL document CHEMBL2434944, “Novel acetamidothiazole derivatives: synthesis and in vitro anticancer evaluation” (Eur J Med Chem, 2013).
# Key:
# HT-29 = experiment: Growth inhibition of human HT-29 cells assessed as cell growth at 10^-5 M after 48 hrs by sulforhodamine B assay relative to control; type: functional; settings: HT-29, 48 h, read-out: Activity
# Method in brief: (§1)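 NCI-60 single-dose screen at 10^-5 M. Cells grown in RPMI 1640 with 5% FBS and 2 mM L-glutamine, plated at 5,000–40,000 cells/well according to doubling time, and preincubated 24 h at 37°C, 5% CO2. Compound dissolved in DMSO and added. Exposure 48 h. Adherent cells fixed with cold TCA (10% final), suspension cells with 16% final TCA. Read-out is 0.4% SRB staining, dye solubilised in 10 mM Tris, absorbance at 515 nm. Percent growth is calculated against the time-zero plate and untreated control.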
# RPMI-8226 = experiment: Growth inhibition of human RPMI8226 cells assessed as cell growth at 10^-5 M after 48 hrs by sulforhodamine B assay relative to control; type: functional; settings: RPMI-8226, 48 h, read-out: Activity; method in brief: as §1
# T47D = experiment: Growth inhibition of human T47D cells assessed as cell growth at 10^-5 M after 48 hrs by sulforhodamine B assay relative to control; type: functional; settings: read-out: Activity
# Method in brief: (§2)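 NCI-60 single-dose screen, 10^-5 M final. Cells grown in RPMI 1640 with 5% FBS and 2 mM L-glutamine, seeded at 5,000–40,000 cells/well by doubling time. Preincubated 24 h at 37°C, 5% CO2. Compound in DMSO, diluted in medium with gentamicin, then 48 h exposure. Fixed with cold TCA, SRB stained, A515 read. Percent growth vs untreated control, time-zero plate corrected.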
# ACHN = experiment: Growth inhibition of human ACHN cells assessed as cell growth at 10^-5 M after 48 hrs by sulforhodamine B assay relative to control; type: functional; settings: read-out: Activity; method in brief: as §1
# BT-549 = experiment: Growth inhibition of human BT549 cells assessed as cell growth at 10^-5 M after 48 hrs by sulforhodamine B assay relative to control; type: functional; settings: BT-549, 48 h, read-out: Activity; method in brief: as §1
# [1] = molecular target: T1, Leukotriene A-4 hydrolase (Homo sapiens, UniProt P09960); experiment: Inhibition of human leukotriene A-4 hydrolase
# T1 sequence (P09960 whole entry): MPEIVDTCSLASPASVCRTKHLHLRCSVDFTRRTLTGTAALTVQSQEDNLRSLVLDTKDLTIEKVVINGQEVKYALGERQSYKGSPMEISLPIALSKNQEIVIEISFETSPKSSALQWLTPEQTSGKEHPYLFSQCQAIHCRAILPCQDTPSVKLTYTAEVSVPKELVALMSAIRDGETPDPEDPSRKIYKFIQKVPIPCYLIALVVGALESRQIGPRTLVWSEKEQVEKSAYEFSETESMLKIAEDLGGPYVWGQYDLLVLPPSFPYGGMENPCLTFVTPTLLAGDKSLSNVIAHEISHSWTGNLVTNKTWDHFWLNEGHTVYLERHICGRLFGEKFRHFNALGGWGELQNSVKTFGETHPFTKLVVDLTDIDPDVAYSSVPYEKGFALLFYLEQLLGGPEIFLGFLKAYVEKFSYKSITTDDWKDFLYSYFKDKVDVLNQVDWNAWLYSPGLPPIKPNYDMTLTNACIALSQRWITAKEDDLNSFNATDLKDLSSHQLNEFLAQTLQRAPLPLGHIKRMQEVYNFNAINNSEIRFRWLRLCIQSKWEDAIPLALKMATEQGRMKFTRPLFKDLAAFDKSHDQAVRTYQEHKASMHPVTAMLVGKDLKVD
# SK-MEL-28 = experiment: Growth inhibition of human SK-MEL-28 cells assessed as cell growth at 10^-5 M after 48 hrs by sulforhodamine B assay relative to control; type: functional; settings: SK-MEL-28, 48 h, read-out: Activity; method in brief: as §1
# [2] = Growth inhibition of human HCC2998 cells assessed as cell growth at 10^-5 M after 48 hrs by sulforhodamine B assay relative to control; type: functional; settings: HCC 2998, 48 h, read-out: Activity; method in brief: as §1
# Thymidylate synthase = Thymidylate synthase (Homo sapiens, UniProt P04818); experiment: Inhibition of human thymidylate synthase
# Cathepsin K = molecular target: T2, Cathepsin K (Homo sapiens, UniProt P43235); experiment: Inhibition of human cathepsin K
# T2 sequence (P43235 whole entry): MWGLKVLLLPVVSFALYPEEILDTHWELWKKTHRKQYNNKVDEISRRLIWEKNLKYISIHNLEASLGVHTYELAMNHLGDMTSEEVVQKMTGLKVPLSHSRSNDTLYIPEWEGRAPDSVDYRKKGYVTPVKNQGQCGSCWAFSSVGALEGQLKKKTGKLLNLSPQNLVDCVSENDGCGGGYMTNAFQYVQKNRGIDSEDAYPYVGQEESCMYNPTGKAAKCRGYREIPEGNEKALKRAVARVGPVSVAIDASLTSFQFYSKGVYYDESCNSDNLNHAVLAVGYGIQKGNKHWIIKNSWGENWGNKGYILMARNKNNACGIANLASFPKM
# HCT-15 = experiment: Growth inhibition of human HCT15 cells assessed as cell growth at 10^-5 M after 48 hrs by sulforhodamine B assay relative to control; type: functional; settings: HCT-15, 48 h, read-out: Activity; method in brief: as §1
# SK-MEL-5 = experiment: Growth inhibition of human SK-MEL-5 cells assessed as cell growth at 10^-5 M after 48 hrs by sulforhodamine B assay relative to control; type: functional; settings: SK-MEL-5, 48 h, read-out: Activity; method in brief: as §1
# SNB-19 = experiment: Growth inhibition of human SNB19 cells assessed as cell growth at 10^-5 M after 48 hrs by sulforhodamine B assay relative to control; type: functional; settings: SNB-19, 48 h, read-out: Activity; method in brief: as §1
# HOP-62 = experiment: Growth inhibition of human HOP62 cells assessed as cell growth at 10^-5 M after 48 hrs by sulforhodamine B assay relative to control; type: functional; settings: HOP-62, 48 h, read-out: Activity; method in brief: as §1
# [3] = Growth inhibition of human Hs 578T cells assessed as cell growth at 10^-5 M after 48 hrs by sulforhodamine B assay relative to control; type: functional; settings: read-out: Activity; method in brief: as §1
# OVCAR-4 = experiment: Growth inhibition of human OVCAR4 cells assessed as cell growth at 10^-5 M after 48 hrs by sulforhodamine B assay relative to control; type: functional; settings: OVCAR-4, 48 h, read-out: Activity; method in brief: as §1
# PC-3 = experiment: Growth inhibition of human PC3 cells assessed as cell growth at 10^-5 M after 48 hrs by sulforhodamine B assay relative to control; type: functional; settings: PC-3, 48 h, read-out: Activity; method in brief: as §1
# [4] = Growth inhibition of human NCI-ADR-RES cells assessed as cell growth at 10^-5 M after 48 hrs by sulforhodamine B assay relative to control; type: functional; settings: read-out: Activity; method in brief: as §1
# UO-31 = experiment: Growth inhibition of human UO31 cells assessed as cell growth at 10^-5 M after 48 hrs by sulforhodamine B assay relative to control; type: functional; settings: UO-31, 48 h, read-out: Activity; method in brief: as §2
# SF-268 = experiment: Growth inhibition of human SF268 cells assessed as cell growth at 10^-5 M after 48 hrs by sulforhodamine B assay relative to control; type: functional; settings: SF-268, 48 h, read-out: Activity; method in brief: as §1
# A498 = experiment: Growth inhibition of human A498 cells assessed as cell growth at 10^-5 M after 48 hrs by sulforhodamine B assay relative to control; type: functional; settings: A498, 48 h, read-out: Activity; method in brief: as §1
# Thymidylate synthase, sequence (P04818 whole entry): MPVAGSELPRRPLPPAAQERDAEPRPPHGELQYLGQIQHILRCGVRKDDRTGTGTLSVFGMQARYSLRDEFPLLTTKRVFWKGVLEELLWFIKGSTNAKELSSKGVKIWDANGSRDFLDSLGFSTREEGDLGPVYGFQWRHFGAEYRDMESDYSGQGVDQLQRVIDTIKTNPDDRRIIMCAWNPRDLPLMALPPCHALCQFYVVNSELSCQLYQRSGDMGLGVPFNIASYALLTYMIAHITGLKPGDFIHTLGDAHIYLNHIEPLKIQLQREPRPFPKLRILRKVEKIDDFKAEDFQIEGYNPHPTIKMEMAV
SMILES,growth at 10 µM (HT-29),growth at 10 µM (RPMI-8226),growth at 10 µM (T47D),growth at 10 µM (ACHN),growth at 10 µM (BT-549),Ki [1],growth at 10 µM (SK-MEL-28),growth at 10 µM [2],Ki (Thymidylate synthase),Ki (Cathepsin K),growth at 10 µM (HCT-15),growth at 10 µM (SK-MEL-5),growth at 10 µM (SNB-19),growth at 10 µM (HOP-62),growth at 10 µM [3],growth at 10 µM (OVCAR-4),growth at 10 µM (PC-3),growth at 10 µM [4],growth at 10 µM (UO-31),growth at 10 µM (SF-268),further results
Cc1ccc(-c2csc(=N)n2CC(=O)N2CCN(c3ccccc3)CC2)cc1,111%,92.4%,78%,81.2%,92.6%,4.29 µM,100%,104%,5.6 µM,10.8 µM,104%,88.2%,96.6%,111%,88.2%,88.4%,82.1%,92.6%,78.8%,105%,growth at 10 µM (A498): 92.6%
N=c1scc(-c2ccc(Cl)cc2)n1CC(=O)N1CCN(c2ccccc2)CC1,92.9%,83.4%,88.9%,96.1%,102%,0.093 µM,98.6%,95.6%,5.09 µM,11.1 µM,96.8%,91.9%,100%,109%,106%,86.4%,81.8%,98%,91%,105%,growth at 10 µM (A498): 84.9%
N=c1scc(-c2ccccc2)n1CC(=O)N1CCN(c2ccccc2)CC1,106%,92.1%,91.2%,83.4%,95.5%,0.643 µM,98.8%,100%,1.36 µM,11.6 µM,97%,94.8%,98.6%,96.6%,96.5%,90.5%,72.3%,86.5%,58%,101%,growth at 10 µM (A498): 87.2%
CC(=O)N1CCN(C(=O)Cn2c(-c3ccc(C)cc3)csc2=N)CC1,105%,82.3%,73.4%,92.8%,104%,1.64 µM,98.9%,101%,3.65 µM,24 µM,90.6%,92.1%,100%,101%,105%,97%,65.2%,93%,83.1%,101%,growth at 10 µM (A498): 80.6%
CC(=O)N1CCN(C(=O)Cn2c(-c3ccc(Cl)cc3)csc2=N)CC1,85.8%,73.3%,79%,90.7%,89.9%,0.607 µM,90.8%,98.9%,11.3 µM,24.2 µM,86.5%,86.4%,84.2%,93.4%,104%,77.2%,81.6%,95.5%,89.1%,95.1%,growth at 10 µM (A498): 67.7%
Cc1ccc(-c2csc(=N)n2CC(=O)N2CCN(C)CC2)cc1,110%,83.5%,81.6%,81.2%,115%,0.369 µM,97.5%,103%,19.3 µM,8.71 µM,91.6%,87.2%,99.8%,99.5%,101%,87.4%,68.4%,93.1%,83.1%,96.7%,growth at 10 µM (A498): 80.2%
CC(=O)N1CCN(C(=O)Cn2c(-c3ccccc3)csc2=N)CC1,101%,97.3%,85.9%,89.5%,98%,2.59 µM,101%,107%,10.9 µM,21.9 µM,94.5%,90.2%,103%,85.3%,110%,96.9%,83.5%,105%,60.4%,100%,growth at 10 µM (A498): 100%
CN1CCN(C(=O)Cn2c(-c3ccc(Cl)cc3)csc2=N)CC1,96%,79.1%,78.4%,98.6%,104%,0.172 µM,107%,97.5%,0.34 µM,4.58 µM,93.1%,100%,92.7%,101%,106%,90.5%,83.3%,98%,89.2%,98.4%,growth at 10 µM (A498): 80%
